This is an account of results in ChEMBL document CHEMBL1122293, “Synthesis, evaluation of chemical reactivity, and murine antineoplastic activity of 2-hydroxy-5-(3,4-dichlorophenyl)-6,7-bis(hydroxymethyl)-2,3-dihydro-1H- pyrrolizine bis(2-propylcarbamate) and 2-acyloxy derivatives as potential water-soluble prodrugs” (J Med Chem, 1983).

Structures are written as SMILES. In brackets after ≈: the same amount, converted by molar mass.

Data set [1] in a line: Water solubility of the compound. The data set is classed as ADME. Conditions: read-out: S. The gist of the method:
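Excess bis(carbamate) (30-60 mg) in 2 mL distilled water, vortexed 10 min, filtered through Teflon wool and diluted. UV absorbance read at 291 nm. Concentration from a linear Beer's law calibration made with a salt standard (r = 0.998).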

The subject of data set [2] is P388. The data set is described as follows: Log of the tumor cell population at the end of treatment at 80 mg/kg (ip) against P388 Lymphocytic Leukemia in mice. The data set is classed as functional, Mus musculus.
Data set [3] relates to P388. The data set is described as follows: Median survival time of test animals compared to controls at 5 mg/kg (ip) against P388 Lymphocytic Leukemia in mice. It counts as functional, Mus musculus. The gist of the method:
(§1)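 P388 leukemia cells were given ip to male CDF1 mice. Dosing started 24 h later: nine daily ip doses given as suspensions in Klucel (hydroxypropylcellulose) or in water. Toxicity day was day 5 and evaluation was on day 30. The value is % T/C of median survival time against untreated controls, with a parallel positive-control arm.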

Data set [4] concerns P388. The data set is described as follows: Median survival time of test animals compared to controls at 10 mg/kg (ip) against P388 Lymphocytic Leukemia in mice. The data set is classed as functional, Mus musculus. The gist of the method:
as §1

Data set [5] has as its system P388. The data set is described as follows: Weight difference at 5 mg/kg (ip)against P388 Lymphocytic Leukemia in mice. The data set is classed as functional, Mus musculus. The gist of the method: (§2)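 Male CDF1 mice inoculated ip with P388 leukemia cells. Nine daily ip doses beginning 24 h later, as suspensions in Klucel or water. Acute toxicity evaluated day 5. Weight difference reported as treated minus control (g).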

Data set [6] relates to P388. The data set is described as follows: Weight difference at 80 mg/kg (ip)against P388 Lymphocytic Leukemia in mice. The data set is classed as functional, Mus musculus. The gist of the method:
as §2

The test system of data set [7] is P388. The data set is described as follows: Log of the tumor cell population at the end of treatment at 10 mg/kg (ip) against P388 Lymphocytic Leukemia in mice. The data set is classed as functional, Mus musculus.
Data set [8] deals with P388. The data set is described as follows: Log of the tumor cell population at the end of treatment at 100 mg/kg (ip) against P388 Lymphocytic Leukemia in mice. The data set is classed as functional, Mus musculus.
For data set [9], the system named is P388. The data set is described as follows: Median survival time of test animals compared to controls at 80 mg/kg (ip) against P388 Lymphocytic Leukemia in mice. It counts as functional, Mus musculus. The essentials:
as §1

In data set [10] the test system is P388. The data set is described as follows: Median survival time of test animals compared to controls at 25 mg/kg (ip) against P388 Lymphocytic Leukemia in mice. It counts as functional, Mus musculus. The gist of the method:
(§3)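 P388 leukemia cells were inoculated ip into male CDF1 mice. Treatment began 24 h later, given ip as five daily doses, either as a Klucel (hydroxypropylcellulose) suspension or as an aqueous solution. Acute toxicity was assessed on day 5 and results were read on day 30. The value is median survival of treated versus control mice, as % T/C.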

For data set [11], the system named is P388. The data set is described as follows: Median survival time of test animals compared to controls at 100 mg/kg (ip) against P388 Lymphocytic Leukemia in mice. The data set is classed as functional, Mus musculus. The gist of the method: as §3
The test system of data set [12] is P388. The data set is described as follows: Weight difference at 100 mg/kg (ip)against P388 Lymphocytic Leukemia in mice. It counts as functional, Mus musculus. The gist of the method: (§4)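 Male CDF1 mice given 6×10^6 leukemia cells ip. Five daily ip doses beginning 24 h later, as Klucel suspension or aqueous solution. Acute toxicity on day 5; survival assessed on day 30. Weight difference reported as treated minus control (g).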

Data set [13] relates to P388. The data set is described as follows: Weight difference at 20 mg/kg (ip)against P388 Lymphocytic Leukemia in mice. It counts as functional, Mus musculus. The gist of the method: as §2
Data set [14] relates to P388. The data set is described as follows: Median survival time of test animals compared to controls at 20 mg/kg (ip) against P388 Lymphocytic Leukemia in mice. It counts as functional, Mus musculus. The gist of the method: as §1
The test system of data set [15] is P388. The data set is described as follows: Log of the tumor cell population at the end of treatment at 20 mg/kg (ip) against P388 Lymphocytic Leukemia in mice. It counts as functional, Mus musculus.
For data set [16], the system named is P388. The data set is described as follows: Log of the tumor cell population at the end of treatment at 40 mg/kg (ip) against P388 Lymphocytic Leukemia in mice. The data set is classed as functional, Mus musculus.
Data set [17] relates to P388. The data set is described as follows: Median survival time of test animals compared to controls at 50 mg/kg (ip) against P388 Lymphocytic Leukemia in mice. The data set is classed as functional, Mus musculus. The essentials: as §3
Data set [18] deals with P388. The data set is described as follows: Median survival time of test animals compared to controls at 2.5 mg/kg (ip) against P388 Lymphocytic Leukemia in mice. It counts as functional, Mus musculus. The gist of the method:
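P388 leukemia cells given ip to male CDF1 mice; ip dosing began 24 h later, nine daily doses, as suspensions in Klucel (hydroxypropylcellulose) or water. Acute toxicity checked on day 5. Survival read on day 30 as median survival time of treated versus control mice (% T/C). Weight difference is treated minus control, in grams.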

Data set [19] has as its system P388. The data set is described as follows: Weight difference at 12.5 mg/kg (ip)against P388 Lymphocytic Leukemia in mice. The data set is classed as functional, Mus musculus. The gist of the method:
(§5)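 P388 leukemia cells inoculated ip into male CDF1 mice; ip treatment started 24 h later, five daily doses, as Klucel (hydroxypropylcellulose) suspension or aqueous solution. Acute toxicity on day 5. Day-30 median survival of treated versus control mice expressed as % T/C. Weight difference is treated minus control, in grams.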

The test system of data set [20] is P388. The data set is described as follows: Weight difference at 10 mg/kg (ip)against P388 Lymphocytic Leukemia in mice. It counts as functional, Mus musculus. The essentials:
as §2

Data set [21] has as its system P388. The data set is described as follows: Log of the tumor cell population at the end of treatment at 5 mg/kg (ip) against P388 Lymphocytic Leukemia in mice. The data set is classed as functional, Mus musculus.
Data set [22] concerns P388. The data set is described as follows: Weight difference at 40 mg/kg (ip)against P388 Lymphocytic Leukemia in mice. The data set is classed as functional, Mus musculus. The gist of the method: as §2
For data set [23], the system named is P388. The data set is described as follows: Median survival time of test animals compared to controls at 12.5 mg/kg (ip) against P388 Lymphocytic Leukemia in mice. The data set is classed as functional, Mus musculus. The gist of the method:
as §5

Data set [24] deals with P388. The data set is described as follows: Weight difference at 25 mg/kg (ip)against P388 Lymphocytic Leukemia in mice. It counts as functional, Mus musculus. The essentials:
as §4

The test system of data set [25] is P388. The data set is described as follows: Weight difference at 2.5 mg/kg (ip)against P388 Lymphocytic Leukemia in mice. The data set is classed as functional, Mus musculus. The essentials:
as §2

The test system of data set [26] is P388. The data set is described as follows: Log of the tumor cell population at the end of treatment at 6.25 mg/kg (ip) against P388 Lymphocytic Leukemia in mice. It counts as functional, Mus musculus.
Data set [27] deals with P388. The data set is described as follows: Median survival time of test animals compared to controls at 6.25 mg/kg (ip) against P388 Lymphocytic Leukemia in mice. It counts as functional, Mus musculus. The gist of the method:
as §3

For data set [28], the system named is P388. The data set is described as follows: Log of the tumor cell population at the end of treatment at 50 mg/kg (ip) against P388 Lymphocytic Leukemia in mice. It counts as functional, Mus musculus.
Data set [29] concerns P388. The data set is described as follows: Median survival time of test animals compared to controls at 40 mg/kg (ip) against P388 Lymphocytic Leukemia in mice. The data set is classed as functional, Mus musculus. The gist of the method: as §1
Data set [30] concerns P388. The data set is described as follows: Log of the tumor cell population at the end of treatment at 12.5 mg/kg (ip) against P388 Lymphocytic Leukemia in mice. The data set is classed as functional, Mus musculus.
Data set [31] has as its system P388. The data set is described as follows: Weight difference at 6.25 mg/kg (ip)against P388 Lymphocytic Leukemia in mice. The data set is classed as functional, Mus musculus. The essentials:
as §4

Data set [32] relates to P388. The data set is described as follows: Log of the tumor cell population at the end of treatment at 25 mg/kg (ip) against P388 Lymphocytic Leukemia in mice. It counts as functional, Mus musculus.
The test system of data set [33] is P388. The data set is described as follows: Weight difference at 50 mg/kg (ip)against P388 Lymphocytic Leukemia in mice. It counts as functional, Mus musculus. The essentials: as §4

On to `CC(C)NC(=O)OCc1c(COC(=O)NC(C)C)c(-c2ccc(Cl)c(Cl)c2)n2c1CC(OC(=O)CCC(=O)[O-])C2.[K+]` (configuration not stated), for which the half-life in the data set “Half life was determined” is 92 min. In data set [1], the solubility turned out to be 38.8 mM.

Consider `CC(C)NC(=O)OCc1c(COC(=O)NC(C)C)c(-c2ccc(Cl)c(Cl)c2)n2c1CCC2`, for which the Log cell kill in the data set on P388 [2] is on record as -1.64; with P388 [7], -1.44; in the data set with P388 [8] it was -1.4; in the data set on P388 [15] it was -1.41; in the data set with P388 [16], -1.25; with P388 [18], -1.52. Besides, the Log cell kill with P388 [21] is -1.63; in the data set on P388 [26] it was 2.01; with P388 [28], 5.25; with P388 [30] it was 1.7; in the data set on P388 [32] it was 3.16. The T/C came to 127% with P388 [3]; 141% in the data set on P388 [4]; 126% with P388 [9]; 179% with P388 [10]; 110% in the data set with P388 [11]; 144% in the data set with P388 [14]. The T/C in the data set on P388 [17] worked out at 205%; in the data set with P388 [18], 135%; in the data set with P388 [23], 160%; in the data set on P388 [27] it was 164%; in the data set with P388 [29], 155%. Also, the Weight change with P388 [5] is -0.8 g; in the data set with P388 [6] it was -4 g; in the data set on P388 [12] it was -5.6 g; with P388 [13], -1.8 g; with P388 [19], -3.4 g; in the data set on P388 [20] it was -0.7 g. The Weight change is on record as -2.6 g in the data set on P388 [22]; -3.9 g in the data set on P388 [24]; -0.5 g in the data set with P388 [25]; -2.8 g in the data set on P388 [31]; -5.3 g with P388 [33]. The compound further yielded a half-life in the data set “Half life was determined” of 13 min. For the same compound, the solubility in data set [1] stood at 0.00126 mM (≈ 0.608 µg/mL).

As a reminder, the half-life is the time needed for the level to fall by half in the phase considered. The low end stands for fast loss, the high end for slow loss. In general, T/C refers to the ratio of treated to control.
